Test results reported in publication PMC5092235 (Journal of medicinal chemistry, 2016).

Assays:
[1] = Phase II metabolism, detection of glucuronidation in blood plasma; assay type: in vivo, mouse; conditions: blood plasma after iv administration, 15 mg/kg
Procedure, shortened: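 Test compound was given iv at 15 mg/kg to mice. Glucuronide was detected in blood plasma by LC–MS/MS in positive-ion MRM mode, following the same handling used for the pharmacokinetic study.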

[2] = tested on: Hoxa9/Meis1 (HM-2) transformed murine bone marrow cells; assay: MTT cell viability assay in Hoxa9/Meis1; assay type: cell-based; conditions: up to 6 μM, 7 days
MV4;11 tumors = assay: MV4; assay type: in vivo, mouse; conditions: 45 mg/kg, once daily via ip, 2 weeks
[3] = tested on: MLL-AF9 transformed murine bone marrow cells; assay: MTT cell viability assay in MLL-AF9 transformed murine bone marrow cells; assay type: cell-based; conditions: for SI, selectivity index: ratio of GI50 values measured in HM-2 cells (control cell line) and MLL-AF9 transformed cells; for GI50: read-out: GI50 MLL-AF9, MTT cell viability assay, 7 days of treatment
HL-60 cells = assay: MTT cell viability assay in HL-60 control cell line; assay type: cell-based, human; conditions: up to 6 μM, 7 days
Procedure, shortened: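 MTT viability over 7 days at 37 °C. Cells were grown in RPMI-1640 with 10% FBS, penicillin/streptomycin and NEAA, then seeded at 2 × 10^5/mL (HL-60) or 1 × 10^5/mL (MV4;11, MOLM-13). They were treated with test compound or 0.25% DMSO. On day 4 the medium was changed, viable cells were reset to the starting density, and compound was resupplied. Absorbance was read at 570 nm in quadruplicate, with runs repeated 2–3 times; mean and SD are reported.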

menin = molecular target: T1, menin (Homo sapiens, UniProt O00255); assay: Isothermal titration calorimetry, binding to menin
T1 sequence (O00255 1-610): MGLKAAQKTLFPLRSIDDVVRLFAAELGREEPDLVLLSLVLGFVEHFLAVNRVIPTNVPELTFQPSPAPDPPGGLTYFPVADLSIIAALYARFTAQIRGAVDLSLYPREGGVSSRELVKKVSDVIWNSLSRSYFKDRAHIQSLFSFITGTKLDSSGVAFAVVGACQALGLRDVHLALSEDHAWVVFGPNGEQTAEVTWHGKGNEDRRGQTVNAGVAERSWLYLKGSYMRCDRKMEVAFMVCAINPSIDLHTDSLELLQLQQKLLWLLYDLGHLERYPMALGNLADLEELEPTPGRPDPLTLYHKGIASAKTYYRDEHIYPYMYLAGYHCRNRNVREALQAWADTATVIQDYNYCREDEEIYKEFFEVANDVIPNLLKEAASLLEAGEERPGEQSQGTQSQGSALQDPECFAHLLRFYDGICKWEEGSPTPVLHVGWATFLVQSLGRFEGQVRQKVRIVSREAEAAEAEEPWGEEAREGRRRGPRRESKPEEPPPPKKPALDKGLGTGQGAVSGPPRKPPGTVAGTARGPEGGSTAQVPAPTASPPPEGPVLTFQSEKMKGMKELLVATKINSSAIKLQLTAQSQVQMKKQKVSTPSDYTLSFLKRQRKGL

[4] = Pharmacokinetic studies in mice; assay type: in vivo, mouse; conditions: 24 h experiments (31: 8 h experiment); for half-life: female, C57BL/6, mouse, plasma, T1/2, mice; for Clobs: mice
[5] = tested on: Hoxa9, Meis1 and Itgam expression in MLL-AF9 transformed BMCs; assay: qRT-PCR gene expression in MLL-AF9 transformed murine bone marrow cells; assay type: cell-based; conditions: 6 days of treatment
Procedure, shortened: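 MLL-AF9-transformed murine bone marrow cells were treated for 6 days, and expression was then quantified by qRT-PCR. Itgam was normalised to 18S rRNA, and Hoxa9 and Meis1 to β-actin, each relative to DMSO-treated cells. Values are mean ± SD, n = 2.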

[6] = Caco-2 membrane permeability studies; assay type: in vitro ADME; conditions: for cellular permeability: Caco-2 cells; for efflux ratio: human, Caco-2
panel of GPCRs = assay: GPCR profiling
panel of kinases = assay: Kinase profiling; assay type: biochemical

SMILES: N#Cc1cc2cc(CN3CCC(Nc4ncnc5sc(CC(F)(F)F)cc45)CC3)c(O)cc2n1Cc1cn[nH]c1 [Compound 27, 1-((1H-Pyrazol-4-yl)methyl)-6-hydroxy-5-((4-((6-(2,2,2-trifluoroethyl)thieno[2,3-d]pyrimidin-4-yl)amino)piperidin-1-yl)methyl)-1H-indole-2-carbonitrile]
- phase II metabolism [1]: undergoes glucuronidation
- effect on growth of control cell line HM-2 [2]: no effect
- reduction in the MV4;11 tumor volume (MV4;11 tumors): about 80%
- reduction of the body weight (MV4;11 tumors): less than 10%
- SI, selectivity index [3]: > 100
- effect on growth of control cell line HL-60 (HL-60 cells): no effect
- ligand efficiency index (LE) (menin): 0.28
- half-life ([4]; iv, 15 mg/kg, iv, 15 mg/kg): ~1.6 h
- half-life ([4]; po, 30 mg/kg, po, 30 mg/kg): 1.6 h
- Clobs ([4]; iv, 15 mg/kg): 14.0 mL/min/kg
- expression level of Itgam (differentiation marker) [5]: marked increase

SMILES: COc1cc2c(cc(C#N)n2Cc2cn[nH]c2)c(C)c1CN1CCC(Nc2ncnc3sc(CC(F)(F)F)cc23)CC1 [Compound 31, 1-((1H-Pyrazol-4-yl)methyl)-6-methoxy-4-methyl-5-((4-((6-(2,2,2-trifluoroethyl)thieno[2,3-d]pyrimidin-4-yl)amino)-piperidin-1-yl)methyl)-1H-indole-2-carbonitrile]
- GI50 [3]: < 200 nM
- Clobs ([4]; iv, 15 mg/kg): 15.0 mL/min/kg

SMILES: Cc1c(CN2CCC(Nc3ncnc4sc(CC(F)(F)F)cc34)CC2)ccc2c1cc(C#N)n2CC(N)=O [Compound 25, 2-(2-Cyano-4-methyl-5-((4-((6-(2,2,2-trifluoroethyl)thieno-[2,3-d]pyrimidin-4-yl)amino)piperidin-1-yl)methyl)-1H-indol-1-yl)acetamide]
- cellular permeability [6]: poor cellular permeability

SMILES: Cc1c(CN2CCC(Nc3ncnc4sc(CC(F)(F)F)cc34)CC2)c(O)cc2[nH]c(C#N)cc12 [Compound 20, 6-Hydroxy-4-methyl-5-((4-((6-(2,2,2-trifluoroethyl)thieno-[2,3-d]pyrimidin-4-yl)amino)piperidin-1-yl)methyl)-1H-indole-2-carbonitrile]
- GI50 [3]: < 200 nM
- Clobs ([4]; iv, 15 mg/kg): 44.1 mL/min/kg
- cellular permeability [6]: relatively high to moderate cellular permeability

SMILES: CO[C@@H](CO)Cn1c(C#N)cc2cc(CN3CCC(Nc4ncnc5sc(CC(F)(F)F)cc45)CC3)ccc21 [4-(R)]
- efflux ratio [6]: > 20

SMILES: N#Cc1cc2cc(CN3CCC(Nc4ncnc5sc(CC(F)(F)F)cc45)CC3)ccc2[nH]1 [Compound 1, 5-((4-((6-(2,2,2-Trifluoroethyl)thieno[2,3-d]pyrimidin-4-yl)-amino)piperidin-1-yl)methyl)-1H-indole-2-carbonitrile]
- off-target activity on a panel of GPCRs (panel of GPCRs): did not show substantial off-target activity
- SI, selectivity index [3]: < 6
- off-target activity on a panel of kinases (panel of kinases): did not show substantial off-target activity
- Clobs ([4]; iv, 15 mg/kg): 38.1 mL/min/kg

SMILES: N#Cc1cc2cc(CN3CCC(Nc4ncnc5sc(CC(F)(F)F)cc45)CC3)ccc2n1CC(N)=O [Compound 7, 2-(2-Cyano-5-((4-((6-(2,2,2-trifluoroethyl)thieno[2,3-d]-pyrimidin-4-yl)amino)piperidin-1-yl)methyl)-1H-indol-1-yl)-acetamide]
- cellular permeability [6]: poor cellular permeability
- efflux ratio [6]: > 90

SMILES: N#Cc1cc2cc(CN3CCC(Nc4ncnc5sc(CC(F)(F)F)cc45)CC3)ccc2n1CC(O)CO (racemic) [3-(RS)]
- cellular permeability [6]: poor cellular permeability

SMILES: COc1cc2[nH]c(C#N)cc2c(C)c1CN1CCC(Nc2ncnc3sc(CC(F)(F)F)cc23)CC1 [Compound 21, 6-Methoxy-4-methyl-5-((4-((6-(2,2,2-trifluoroethyl)thieno-[2,3-d]pyrimidin-4-yl)amino)piperidin-1-yl)methyl)-1H-indole-2-carbonitrile]
- GI50 [3]: 100 nM
- Clobs ([4]; iv, 15 mg/kg): 26.6 mL/min/kg
- cellular permeability [6]: relatively high to moderate cellular permeability
